In brackets after ≈: the same amount, converted by molar mass.
Assays:
P. falciparum (D6) = assay: in vitro antimalarial activity, plasmodial LDH; format: cell-based, Plasmodium falciparum; conditions: CQ-sensitive D6 strain, 72 h
P. falciparum (W2) = assay: in vitro antimalarial activity, plasmodial LDH; format: cell-based, Plasmodium falciparum; conditions: CQ-resistant W2 strain, 72 h
Outline: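 P. falciparum-infected erythrocytes (2% parasitemia, 2% hematocrit) in RPMI 1640 with 10% human serum and 60 μg/mL amikacin. Exposed to test compound dilutions for 72 h at 37 °C under 90% N2/5% O2/5% CO2. LDH measured with Malstat reagent (30 min, room temperature), then NBT/PES for 1 h in the dark, stopped with 5% acetic acid, read at 650 nm. IC50 from dose-response curves.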

[1] = tested on: SK-MEL, KB, BT-549, SK-OV-3, VERO and LLC-PK1 cells; assay: cytotoxicity, neutral red uptake assay; format: cell-based, mammalian; conditions: highest test concentration 4760 ng/mL
Outline: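 Cells seeded at 25 000/well and allowed 24 h to reach confluence. Test compound was then added and incubated 48 h. Viable cells were counted by a modified neutral red uptake method. The panel was four human cancer lines and two noncancerous mammalian kidney lines. Doxorubicin served as positive control and DMSO as negative control.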

[2] = tested on: L. donovani promastigotes; assay: in vitro antileishmanial activity, alamarBlue assay; format: cell-based, Leishmania donovani; conditions: promastigotes, 48 h
C. albicans ATCC90028 = assay: in vitro antifungal activity; format: cell-based, Candida albicans
Outline: (§1)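 Modified NCCLS broth method in Sabouraud dextrose. Inoculum set by OD630 to 1.5 × 10^3 CFU/mL. Test compound serially diluted in 20% DMSO/saline, duplicate wells, up to 20 μg/mL. Incubated 70–74 h at 35 °C; 530 nm read before and after. IC50 is 50% growth inhibition; MIC is no detectable growth. MFC from clear wells subcultured on agar. Amphotericin B control.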

C. glabrata ATCC90030 = assay: in vitro antifungal activity; format: cell-based, Candida glabrata
Outline: as §1

C. krusei ATCC6258 = assay: in vitro antifungal activity; format: cell-based, Candida krusei
Outline: as §1

C. neoformans ATCC90113 = assay: in vitro antifungal activity; format: cell-based, Cryptococcus neoformans
Outline: as §1

A. fumigatus ATCC 90906 = assay: in vitro antifungal activity; format: cell-based, Aspergillus fumigatus
Outline: as §1

SA (ATCC29213) = assay: in vitro antibacterial activity; format: cell-based; conditions: Staphylococcus aureus; highest test concentration 20 μg/mL
Outline: (§2)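 Test compound serially diluted in 20% DMSO/saline and plated in duplicate, up to 20 μg/mL. Inoculum in cation-adjusted Mueller–Hinton broth, pH 7.3, set by OD630 to 5 × 10^5 CFU/mL. Incubated 16–20 h at 35 °C; 530 nm read before and after. IC50 is 50% growth inhibition; MIC is no detectable growth. MBC from clear wells subcultured on agar. Ciprofloxacin control.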

MRSA (ATCC33591) = assay: in vitro antibacterial activity; format: cell-based, methicillin-resistant Staphylococcus aureus; conditions: methicillin-resistant S. aureus; highest test concentration 20 μg/mL
Outline: as §2

[3] = tested on: M. intracellulare (ATCC23068); assay: in vitro antibacterial activity, modified alamarBlue procedure; format: cell-based, Mycobacterium intracellulare; conditions: highest test concentration 20 μg/mL
Outline: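 Modified alamarBlue microplate method. Test compound serially diluted in 20% DMSO/saline, duplicate wells, up to 20 μg/mL. Inoculum 2.0 × 10^6 CFU/mL in Middlebrook 7H9 with OADC, pH 7.3, containing 5% alamarBlue. Incubated 70–74 h at 37 °C, 10% CO2; fluorescence 544ex/590em read before and after. MIC: no blue-to-pink change. MBC by subculturing blue wells on agar. Ciprofloxacin control.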

SMILES: CCCCCCCCOc1c(OC)cc(NC(C)CCCNC(=O)C(N)CCCN)c2nc(C(C)(C)C)ccc12 (stereo not shown) [compound 118, 2,5-Diamino-N-(4-(2-tert-butyl-6-methoxy-5-(octyloxy)quinolin-8-lamino)pentyl)-pentanamide]
- P. falciparum (D6) IC50 (P. falciparum (D6)): NA (NA, not active)
- P. falciparum (W2) IC50 (P. falciparum (W2)): NA (NA, not active)
- cytotoxicity CTX [1]: NC (NC, not cytotoxic up to 4760 ng/mL (4.76 μg/mL))
- L. donovani IC50 [2]: 26.61 µg/mL
- L. donovani IC90 [2]: 37.9 µg/mL
- C. albicans IC50 (C. albicans ATCC90028): 19.95 µg/mL
- C. albicans MFC (C. albicans ATCC90028): >20 µg/mL
- C. albicans MIC (C. albicans ATCC90028): >20 µg/mL
- C. glabrata IC50 (C. glabrata ATCC90030): 8.05 µg/mL
- C. glabrata MFC (C. glabrata ATCC90030): >20 µg/mL
- C. glabrata MIC (C. glabrata ATCC90030): >20 µg/mL
- C. krusei IC50 (C. krusei ATCC6258): 15.36 µg/mL
- C. krusei MFC (C. krusei ATCC6258): >20 µg/mL
- C. krusei MIC (C. krusei ATCC6258): >20 µg/mL
- C. neoformans IC50 (C. neoformans ATCC90113): 4.93 µg/mL
- C. neoformans MFC (C. neoformans ATCC90113): >20 µg/mL
- C. neoformans MIC (C. neoformans ATCC90113): >20 µg/mL
- A. fumigatus IC50 (A. fumigatus ATCC 90906): NA (NA, no activity at the highest test concentration of 20 μg/mL)
- A. fumigatus MFC (A. fumigatus ATCC 90906): NA (NA, no activity at the highest test concentration of 20 μg/mL)
- A. fumigatus MIC (A. fumigatus ATCC 90906): NA (NA, no activity at the highest test concentration of 20 μg/mL)
- IC50 (concentration that affords 50% growth inhibition), SA (SA (ATCC29213)): NA (NA, no activity at the highest test concentration of 20 μg/mL)
- MBC (minimum bactericidal concentration), SA (SA (ATCC29213)): NA (NA, no activity at the highest test concentration of 20 μg/mL)
- MIC, SA (SA (ATCC29213)): NA (NA, no activity at the highest test concentration of 20 μg/mL)
- IC50 (concentration that affords 50% growth inhibition), MRSA (MRSA (ATCC33591)): NA (NA, no activity at the highest test concentration of 20 μg/mL)
- MBC (minimum bactericidal concentration), MRSA (MRSA (ATCC33591)): NA (NA, no activity at the highest test concentration of 20 μg/mL)
- MIC, MRSA (MRSA (ATCC33591)): NA (NA, no activity at the highest test concentration of 20 μg/mL)
- IC50 (concentration that affords 50% growth inhibition), M. intracellulare [3]: 7.71 µg/mL (≈ 13.8 µM)
- MBC (minimum bactericidal concentration), M. intracellulare [3]: >20 µg/mL
- MIC, M. intracellulare [3]: >20 µg/mL

SMILES: CCCCCCCOc1c(OC)cc(NC(C)CCCNC(=O)C2CCCN2)c2nc(C(C)(C)C)ccc12 (stereo not shown) [compound 113, N-(4-(2-tert-Butyl-5-(heptyloxy)-6-methoxyquinolin-8-lamino)pentyl)pyrrolidine-2-carboxamide]
- P. falciparum (D6) IC50 (P. falciparum (D6)): 2.4 µg/mL
- P. falciparum (W2) IC50 (P. falciparum (W2)): 1.5 µg/mL
- cytotoxicity CTX [1]: NC (NC, not cytotoxic up to 4760 ng/mL (4.76 μg/mL))
- L. donovani IC50 [2]: 3.8 µg/mL
- L. donovani IC90 [2]: 7 µg/mL
- C. albicans IC50 (C. albicans ATCC90028): NA (NA, no activity at the highest test concentration of 20 μg/mL)
- C. albicans MFC (C. albicans ATCC90028): NA (NA, no activity at the highest test concentration of 20 μg/mL)
- C. albicans MIC (C. albicans ATCC90028): NA (NA, no activity at the highest test concentration of 20 μg/mL)
- C. glabrata IC50 (C. glabrata ATCC90030): NA (NA, no activity at the highest test concentration of 20 μg/mL)
- C. glabrata MFC (C. glabrata ATCC90030): NA (NA, no activity at the highest test concentration of 20 μg/mL)
- C. glabrata MIC (C. glabrata ATCC90030): NA (NA, no activity at the highest test concentration of 20 μg/mL)
- C. krusei IC50 (C. krusei ATCC6258): NA (NA, no activity at the highest test concentration of 20 μg/mL)
- C. krusei MFC (C. krusei ATCC6258): NA (NA, no activity at the highest test concentration of 20 μg/mL)
- C. krusei MIC (C. krusei ATCC6258): NA (NA, no activity at the highest test concentration of 20 μg/mL)
- C. neoformans IC50 (C. neoformans ATCC90113): 2.93 µg/mL
- C. neoformans MFC (C. neoformans ATCC90113): 5.00 µg/mL
- C. neoformans MIC (C. neoformans ATCC90113): 5.00 µg/mL
- A. fumigatus IC50 (A. fumigatus ATCC 90906): NA (NA, no activity at the highest test concentration of 20 μg/mL)
- A. fumigatus MFC (A. fumigatus ATCC 90906): NA (NA, no activity at the highest test concentration of 20 μg/mL)
- A. fumigatus MIC (A. fumigatus ATCC 90906): NA (NA, no activity at the highest test concentration of 20 μg/mL)
- IC50 (concentration that affords 50% growth inhibition), SA (SA (ATCC29213)): 3.52 µg/mL (≈ 6.68 µM)
- MBC (minimum bactericidal concentration), SA (SA (ATCC29213)): 10.00 µg/mL (≈ 19 µM)
- MIC, SA (SA (ATCC29213)): 10.00 µg/mL (≈ 19 µM)
- IC50 (concentration that affords 50% growth inhibition), MRSA (MRSA (ATCC33591)): 3.16 µg/mL (≈ 6 µM)
- MBC (minimum bactericidal concentration), MRSA (MRSA (ATCC33591)): 20.00 µg/mL (≈ 38 µM)
- MIC, MRSA (MRSA (ATCC33591)): 5.00 µg/mL (≈ 9.49 µM)
- IC50 (concentration that affords 50% growth inhibition), M. intracellulare [3]: 16.67 µg/mL (≈ 31.6 µM)
- MBC (minimum bactericidal concentration), M. intracellulare [3]: 20.00 µg/mL (≈ 38 µM)
- MIC, M. intracellulare [3]: 20.00 µg/mL (≈ 38 µM)

SMILES: CCCCCCCCOc1c(OC)cc(NC(C)CCCNC(=O)C(N)CCCCN)c2nc(C(C)(C)C)ccc12 (stereo not shown) [compound 117, 2,6-Diamino-N-(4-(2-tert-butyl-6-methoxy-5-(octyloxy)quinolin-8-lamino)pentyl)-hexanamide]
- P. falciparum (D6) IC50 (P. falciparum (D6)): NA (NA, not active)
- P. falciparum (W2) IC50 (P. falciparum (W2)): NA (NA, not active)
- cytotoxicity CTX [1]: NC (NC, not cytotoxic up to 4760 ng/mL (4.76 μg/mL))
- C. albicans IC50 (C. albicans ATCC90028): NA (NA, no activity at the highest test concentration of 20 μg/mL)
- C. albicans MFC (C. albicans ATCC90028): NA (NA, no activity at the highest test concentration of 20 μg/mL)
- C. albicans MIC (C. albicans ATCC90028): NA (NA, no activity at the highest test concentration of 20 μg/mL)
- C. glabrata IC50 (C. glabrata ATCC90030): NA (NA, no activity at the highest test concentration of 20 μg/mL)
- C. glabrata MFC (C. glabrata ATCC90030): NA (NA, no activity at the highest test concentration of 20 μg/mL)
- C. glabrata MIC (C. glabrata ATCC90030): NA (NA, no activity at the highest test concentration of 20 μg/mL)
- C. krusei IC50 (C. krusei ATCC6258): NA (NA, no activity at the highest test concentration of 20 μg/mL)
- C. krusei MFC (C. krusei ATCC6258): NA (NA, no activity at the highest test concentration of 20 μg/mL)
- C. krusei MIC (C. krusei ATCC6258): NA (NA, no activity at the highest test concentration of 20 μg/mL)
- C. neoformans IC50 (C. neoformans ATCC90113): 11.92 µg/mL
- C. neoformans MFC (C. neoformans ATCC90113): >20 µg/mL
- C. neoformans MIC (C. neoformans ATCC90113): >20 µg/mL
- A. fumigatus IC50 (A. fumigatus ATCC 90906): NA (NA, no activity at the highest test concentration of 20 μg/mL)
- A. fumigatus MFC (A. fumigatus ATCC 90906): NA (NA, no activity at the highest test concentration of 20 μg/mL)
- A. fumigatus MIC (A. fumigatus ATCC 90906): NA (NA, no activity at the highest test concentration of 20 μg/mL)
- IC50 (concentration that affords 50% growth inhibition), SA (SA (ATCC29213)): NA (NA, no activity at the highest test concentration of 20 μg/mL)
- MBC (minimum bactericidal concentration), SA (SA (ATCC29213)): NA (NA, no activity at the highest test concentration of 20 μg/mL)
- MIC, SA (SA (ATCC29213)): NA (NA, no activity at the highest test concentration of 20 μg/mL)
- IC50 (concentration that affords 50% growth inhibition), MRSA (MRSA (ATCC33591)): NA (NA, no activity at the highest test concentration of 20 μg/mL)
- MBC (minimum bactericidal concentration), MRSA (MRSA (ATCC33591)): NA (NA, no activity at the highest test concentration of 20 μg/mL)
- MIC, MRSA (MRSA (ATCC33591)): NA (NA, no activity at the highest test concentration of 20 μg/mL)
- IC50 (concentration that affords 50% growth inhibition), M. intracellulare [3]: NA (NA, no activity at the highest test concentration of 20 μg/mL)
- MBC (minimum bactericidal concentration), M. intracellulare [3]: NA (NA, no activity at the highest test concentration of 20 μg/mL)
- MIC, M. intracellulare [3]: NA (NA, no activity at the highest test concentration of 20 μg/mL)

Source: publication PMC6045484 (ACS Omega, 2018)
